Screening results deposited in PubChem by several laboratories.
A selection: hits, their analogues and other compounds. The true share with any hit is near 2.1%.
APJ antag – antagonists of human APJ apelin receptor; CHO-K1 APJ beta-arrestin complementation, luminescence; inhibition, % at 20 µM; 0.32% of 330,000 active;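 active = inhibition above about 40% at 20 µM, limit read from the data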;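 also: cells challenged with 10 nM apelin-13 agonist together with compound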
Target sequence (P35414 whole entry, looked up): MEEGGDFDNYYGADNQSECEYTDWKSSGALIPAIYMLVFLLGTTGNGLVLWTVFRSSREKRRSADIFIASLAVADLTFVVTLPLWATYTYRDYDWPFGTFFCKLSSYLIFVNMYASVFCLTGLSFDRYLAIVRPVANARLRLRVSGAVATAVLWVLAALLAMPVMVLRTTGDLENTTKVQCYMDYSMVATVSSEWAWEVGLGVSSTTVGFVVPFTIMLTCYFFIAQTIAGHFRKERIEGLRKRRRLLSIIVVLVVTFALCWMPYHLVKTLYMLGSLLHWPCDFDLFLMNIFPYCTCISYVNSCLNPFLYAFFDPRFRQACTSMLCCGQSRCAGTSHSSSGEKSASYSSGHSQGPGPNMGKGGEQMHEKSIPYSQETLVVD
CXCR6 inh – CXCR6 (human) receptor inhibition. 0.36% of 360,000 active. CHO-K1 PathHunter CXCR6 beta-arrestin, luminescence. inhibition, % at 20 µM. AID 602244. O00574; in the data active = inhibition above about 34%, passing the limit was not always enough;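 also: antagonist mode with CXCL16 agonist at 10 nM final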
EBI2 antag – antagonists of human EBI2 receptor; EBI2 beta-arrestin recruitment, luminescence, 7a,25-OHC stimulated; inhibition, % at 5 µM; 0.81% of 360,000 active; AID 651636; P32249; in the data active = inhibition above about 38%;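 also: enzyme fragment complementation signal reports receptor beta-arrestin coupling in cells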
m5-HT2A agonist – activates the mouse 5-HT2A serotonin receptor | P35363 | CHO-K1 mHTR2A beta-arrestin complementation, luminescence; percent of 30 µM serotonin response | activation, % at 7.6 µM | 0.66% of 360,000 active | AID 624169;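 active = activation above a run cutoff, the mean activation of all tested compounds plus 3 SD, cut at about 14% in these data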
CCR6 antagonist – CCR6 (human) receptor antagonism. P51684. CHO-K1 CCR6 PathHunter beta-arrestin, luminescence, CCL20-stimulated. inhibition, % at 20 µM. 0.49% of 340,000 active. AID 493098;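 active = compounds whose inhibition of the agonist-driven luminescence signal at 20 µM reaches about 50%, limit read from the data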;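 also: cells stimulated with CCL20 at 14 nM final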
APJ ag – agonists of human APJ apelin receptor; P35414; AID 2520; 0.11% of 330,000 active; activation, % at 20 µM; CHO-K1 APJ PathHunter beta-arrestin, luminescence; 0% DMSO wells, 100% apelin;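 active = activation more than six SD over the plate average, tested at 20 µM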
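Assay system: engineered CHO-K1 APJ arrestin reporter cells; Amount: 1000 CHO-K1 reporter cells seeded per well; Dosing: one dose, 20 µM compound, 1% DMSO; Times: compound stimulation 90 min at 25 °C, detection 60 min; Measured by: luminescent beta-gal fragment complementation, chemiluminescent substrate; Read-out: APJ–arrestin association signal; Controls: DMSO vs Apelin-13 10 nM.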
OPRM1 ag – activates human mu opioid receptor in HTR2A counterscreen | shares compounds with m5-HT2A agonist | 5.3% of 2,300 active | activation, % at 9.3 µM | U2OS OPRM1 beta-arrestin PathHunter, luminescence; DMSO 0%, DAMGO 9.3 µM 100%;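 active = mean activation above the mean of DMSO-only wells plus 3 SD, cut at about 0.5% in these data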
HTR2A ag conf – mouse HTR2A agonism confirmed | shares compounds with m5-HT2A agonist | CHO-K1 PathHunter beta-arrestin recruitment, luminescence; DMSO 0%, 30 µM serotonin 100% | activation, % at 7.6 µM | 19% of 2,300 active | AID 624381;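 active = mean activation across triplicates above the hit threshold derived in the original primary screen, cut at about 15% in these data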
Hits are given with their value; . = inactive; / = not tested or not shown.

SMILES | APJ antag | CXCR6 inh | EBI2 antag | m5-HT2A agonist | CCR6 antagonist | APJ ag | OPRM1 ag | HTR2A ag conf
CCNc1nc(NCC)nc(N(C#N)C(C)C)n1 | . | . | . | 20 | . | . | . | .
CN(C(=O)c1cccc(NC(=O)Cc2cccc([N+](=O)[O-])c2)c1)C1CC1 | . | . | . | . | . | . | / | /
COc1ccc([N+](=O)[O-])cc1NC(=S)NC(C)=O | . | . | . | . | . | . | / | /
CCOc1ccc(NC(=O)N2CCN(c3nc4ccccc4s3)CC2)cc1 | . | . | . | 29.9 | . | . | . | .
COc1ccc(-c2csc(NC(=O)Nc3ccccc3)n2)cc1 | . | . | . | 19 | . | . | . | .
COC(=O)NCCc1cc(OC)c(OC)cc1S(=O)(=O)N1CC(=O)Nc2ccccc21 | . | . | . | 15 | . | . | . | .
CCOC(=O)c1c(-c2ccccc2)csc1NC(=O)c1cc(-c2ccccc2OC)on1 | . | . | . | . | . | . | / | /
CCCCCCCN1CCN=C1Nc1ccccc1 | . | . | . | . | . | . | / | /
Cc1ccc(C)c(NC(=O)c2ccc3c(c2)CCN3S(C)(=O)=O)c1 | / | . | . | . | / | / | / | /
Cc1cc(Cl)ccc1OC(C)C(=O)NC(C)C1CCCO1 (configuration not stated) | . | . | . | 15.8 | . | . | . | .
Cc1ccc(CN2CCC[C@]3(N[C@H](c4ccc(C(F)(F)F)cc4)[C@@H]4C(=O)N(Cc5ccccc5)C(=O)[C@@H]43)C2=O)cc1 | / | . | . | . | / | / | / | /
Cc1cc(OC(C)C(=O)NCC2CCCO2)cc(C)c1Cl (configuration not stated) | . | . | . | 14.6 | . | . | . | .
O=C1c2[nH]nc(-c3ccccc3O)c2C(c2ccc(F)cc2)N1Cc1ccco1 (configuration not stated) | . | . | . | . | . | . | / | /
CCC(C)Sc1ccc([C@@H]2[C@H]3C(=O)N(CC)C(=O)[C@H]3[C@]3(C(=O)OC)CCCCN23)cc1 (some centres not stated) | . | . | . | . | . | . | / | /
Cn1c(N)c(C(=O)COC(=O)CNC(=O)c2ccc(Cl)cc2Cl)c(=O)n(C)c1=O | . | . | . | 14 | . | . | . | .
O=C(COc1ccc2ccccc2c1)N1CCCC1 | . | . | . | . | . | . | / | /
COc1ccc(CC(N)c2csc(NC(=O)Nc3ccc(OC)cc3)n2)cc1 (configuration not stated) | / | . | . | . | / | / | / | /
O=[N+]([O-])c1ccc2ncnc(N3CCN(Cc4ccc5c(c4)OCO5)CC3)c2c1 | . | . | . | 31.4 | . | . | . | 72.8
C[C@H](O)CNC(=O)c1[nH]cnc1C(=O)N[C@@H](C)c1ccccc1 | / | . | . | . | / | / | / | /
O=C1C=C(c2ccc(F)cc2OCc2ccccc2)C[C@@H](c2ccc(F)cc2)C1 | . | . | . | 16 | . | . | . | .
COc1ccc(-c2c(-c3cc(OC)cc(OC)c3)n(C)c3ccc(-c4ccc(OC)nc4)cc23)cc1 | . | . | . | . | . | . | / | /
Cc1c(N=Nc2ccc(O)cc2)c(=O)n(-c2ccccc2)n1C | . | . | . | . | . | . | / | /
CCOC(=O)c1[nH]c(C)c(C(=O)OCC(=O)N(Cc2ccccc2)C(C)C)c1C | . | . | . | 20 | . | . | . | .
CC(C)[C@H](NC(=O)c1ccc(C(C)(C)C)cc1)C(=O)N1CCN(Cc2ccc3c(c2)OCO3)CC1 | . | . | . | 33.6 | . | . | . | 70.2
C=CCn1c(Br)nc2c1c(=O)[nH]c(=O)n2C | . | . | . | 19 | . | . | . | .
SMILES | APJ antag | CXCR6 inh | EBI2 antag | m5-HT2A agonist | CCR6 antagonist | APJ ag | OPRM1 ag | HTR2A ag conf
Cc1cc(Cl)ccc1NC(=O)CN(C)C1=NS(=O)(=O)c2ccccc21 | . | . | . | 15 | . | . | . | .
COc1cc(C(=O)OC(C)CN2C(C)CCCC2C)cc(OC)c1OC (configuration not stated) | . | . | . | . | . | . | / | /
Cc1cc(-c2ccccc2)nc(SCc2ccc(C(=O)O)cc2)n1 | . | . | . | . | . | . | / | /
Cc1ccc(-n2c(N)c(C(N)=O)sc2=S)cc1 | . | . | . | 19 | . | . | . | .
O=C(Nc1ccc(S(=O)(=O)N2CCCCC2)cc1)C1CC(=O)N(Cc2ccccc2)C1 (configuration not stated) | . | . | . | . | . | . | / | /
O=C(CSc1nnc(C2CC2)n1C1CC1)c1cc(F)ccc1F | . | . | . | . | . | . | / | /
COCCn1c(=O)[nH]c2cc(C(=O)N3CCN(c4cccc(C)c4C)CC3)ccc2c1=O | . | . | . | 15 | . | . | . | .
COc1ccc(NC(=S)N(CCc2c(C)[nH]c3ccc(C)cc23)Cc2ccco2)cc1 | . | . | . | 23 | . | . | . | .
C#CCOCCOCCOCCNc1nc(N2CCN(C(=O)CCCCCCCCCCNC(=O)[C@H]([C@@H](C)CC)n3cc(CCCCCN)nn3)CC2)nc(N2CCN(C(=O)CCCCCCCCCCNC(=O)[C@H](CCCCN)n3cc(CCCC(=O)O)nn3)CC2)n1 | . | . | . | . | . | . | / | /
CSc1ccccc1OCc1cc(C(=O)N2CCC[C@H]2C(N)=O)no1 | . | . | . | 15 | . | . | . | .
CCn1nc(NC(=O)CC(C)C)c2cc3ccc(C)cc3nc21 | . | . | . | 14 | . | . | . | .
CCc1ccc(OCCCC(=O)Nc2ccc(S(=O)(=O)Nc3cc(C)nc(C)n3)cc2)cc1 | . | . | . | 15 | . | . | . | .
Cc1nc2ccc(C(=O)N/N=C/c3ccccc3O)cc2[nH]1 | . | . | . | . | . | . | / | /
O=C(O)CCC(=O)N1CCN(c2nc3ccccc3s2)CC1 | . | . | . | 45.0 | . | . | . | .
Cc1ccc(S(=O)(=O)N2CCCCC2)cc1NS(=O)(=O)c1ccc(Cl)c(C(=O)O)c1 | . | . | . | 17.3 | . | . | . | .
CCCc1cc(=O)oc2cc(OCC(=O)NC3CC(C)(C)NC(C)(C)C3)ccc12 | . | . | . | . | . | . | / | /
COc1ccc(-c2cn(CCO)c(CCN)n2)cc1 | . | . | . | . | . | . | / | /
O=C(NCc1ccccc1)C(C1CC1)n1c(Cc2cc(F)cc(F)c2)nc2ccccc21 (configuration not stated) | / | / | . | . | / | / | / | /
c1csc(-c2nnc(NC3CCCCC3)c3ccccc23)c1 | . | . | . | 23 | . | . | . | .
Cc1ccc(S(=O)(=O)N2CCN(C(=O)c3ccc(S(=O)(=O)N4CCCC4)cc3)CC2)cc1 | . | . | . | . | . | . | / | /
